Screening results: PubChem BioAssay, several laboratories
RanGTP-Imp inh – disruptors of Ran-importin-beta complex formation – biochemical, FRET, CFP-Ran, YFP-importin-beta, homogeneous, primary screen. cell-free CFP-Ran/YFP-importin-beta FRET ratio. inhibition, % (no concentration beside the values). actives 1.1% (n = 300,000);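 active = more than half of the replicate wells show a fall in the fluorescence ratio signal beyond about 16%, limit read from the data, passing the limit was not always enough; inconclusive = exactly half of the replicate wells pass the set limit; inactive = fewer than half of replicates pass the limit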;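 also: 0% = DMSO wells and 100% = Ran loaded with GDP instead of GTP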
Hck Nef HTS – blocks Nef-activated human Hck kinase; P08631; Recombinant Hck-YEEI plus Nef, Z-Lyte FRET kinase assay; inhibition, % at 20 µM; actives 0.68% (n = 220,000); AID 463187;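 active = Hck-Nef kinase inhibition above about 50%, limit read from the data; inactive = inhibition below that limit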;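 also: 0% = DMSO with Hck plus Nef and 100% = Hck alone without Nef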
Target sequence (P08631 whole entry, looked up): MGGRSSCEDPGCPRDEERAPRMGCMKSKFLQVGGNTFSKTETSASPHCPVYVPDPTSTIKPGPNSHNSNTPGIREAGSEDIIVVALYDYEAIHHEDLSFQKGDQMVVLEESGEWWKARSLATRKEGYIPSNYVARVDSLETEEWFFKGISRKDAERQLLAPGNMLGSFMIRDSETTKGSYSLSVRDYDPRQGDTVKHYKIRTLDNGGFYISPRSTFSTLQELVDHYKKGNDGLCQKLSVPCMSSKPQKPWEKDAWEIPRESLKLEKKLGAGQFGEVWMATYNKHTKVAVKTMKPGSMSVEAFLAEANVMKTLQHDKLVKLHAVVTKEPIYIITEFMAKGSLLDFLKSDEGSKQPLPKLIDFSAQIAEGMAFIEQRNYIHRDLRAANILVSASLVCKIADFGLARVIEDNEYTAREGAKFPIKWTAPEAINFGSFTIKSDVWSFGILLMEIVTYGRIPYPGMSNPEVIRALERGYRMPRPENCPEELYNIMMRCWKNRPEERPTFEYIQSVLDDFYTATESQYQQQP
Runt-SMMHC FRET – Runt domain-CBFb-SMMHC interaction inhibition; Cerulean-Runt/Venus-CBFb-SMMHC FRET ratio 530/480, 1 h; inhibition, % at 20 µM; actives 0.74% (n = 220,000); AID 1434;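 active = mean inhibition across duplicate retests at 20 µM reaching about 50%, limit read from the data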;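 also: 0% = DMSO wells and 100% = wells with excess untagged CBFb-SMMHC; inhibitors lower the FRET ratio by blocking Runt binding to CBFb-SMMHC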
Runt-CBFb FRET – inhibitors of human RUNX1 Runt domain binding to CBFb; inhibition, % at 20 µM; Q01196+Q13951; actives 0.46% (n = 220,000); Cerulean-Runt/Venus-CBFb FRET ratio 530/480, 1 h;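 active = inhibition over about 50% at 20 µM in the single-dose screen, limit read from the data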;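 also: 0% = DMSO wells and 100% = excess unlabeled CBFb competitor control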
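Assay system: Cerulean-Runt domain fusion protein, energy donor; Signal: fluorescence energy transfer, 422 nm excitation, 530/480 nm emission; Timing: 1 h compound exposure, room temperature; Control set: unlabeled CBFb; Medium: Tris buffer pH 7.5 with salts and BSA; Compound: single test concentration of 20 µM, 1% DMSO final; Probe or stimulus: Venus-CBFb 100 nM.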
Runt-CBFb TRFRET – inhibitors of human RUNX1 Runt domain binding to CBFb; shares compounds with Runt-CBFb FRET; TR-FRET RUNX1 Runt domain-CBFb binding; inhibition, % at 20 µM; actives 20% (n = 480); AID 1502; in the data active = inhibition above about 40%
YIC FRET counter – counter-screen for RanGTP-importin-beta inhibitors: YIC FRET probe; shares compounds with RanGTP-Imp inh; Purified YIC probe, intramolecular FRET ratio YFP/CFP; IC50, µM; actives 40% (n = 1,000); AID 435026;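 active = fitted half-maximal inhibitory concentration no more than tenfold above the top dose tested; inconclusive = flat fit with 30 to 70% activity, or poor fit; inactive = half-maximal concentration beyond tenfold above the top dose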
* = called active by the depositor; ? = inconclusive; / = no result given. The list is not random: actives were taken first. Their share in the collection is about 1.9%.

SMILES	RanGTP-Imp inh	Hck Nef HTS	Runt-SMMHC FRET	Runt-CBFb FRET	Runt-CBFb TRFRET	others
CSc1ccc(C(=S)N2CCN(C)CC2)cc1	-1	1	39	54*	-10
COc1ccc(CCn2c(=N)c(C(=O)N3CCN(C)CC3)cc3c(=O)n4ccccc4nc32)cc1	6	7	124*	65*	30
Cc1noc(C)c1NC(=O)N(C)C[C@@H]1Oc2ccc(N(C)C)cc2CC(=O)N([C@H](C)CO)C[C@H]1C	/	/	/	/	/	YIC FRET counter=>50
CC(C)(C)C(=O)CSc1ncccn1	5	21	42	58*	70*
CN1CCc2c(sc3c2C(=O)NC(c2cn(Cc4ccccc4)c4ccccc24)N3)C1 (stereo unspecified)	60*	14	70*	63*	/
CCc1nn(CC(=O)N2CCN(c3ccc(OC)cc3)CC2)c(=O)c2cc3occc3n12	11	/	/	/	/
Cc1ccc(C(=O)/C=C\C(=O)c2ccc(C)cc2)cc1	7	-2	51*	62*	-12
O=C(Nc1cccc(C(=O)N2CCOCC2)c1)c1ccccc1Cl	0	/	/	/	/
C=CCOC(=O)C1=C(C)N=c2s/c(=C3\C(=O)N(CC(=O)O)c4ccccc43)c(=O)n2C1c1ccc(OC)cc1 (stereo unspecified)	-4	49	-35	53*	29
COCCNC(=O)CSc1nnc(NC(=O)C2CC(=O)N(c3ccccc3OC)C2)s1 (stereo unspecified)	1	/	/	/	/
Cc1cccn2c(=O)c3cc(C#N)c(=O)n(-c4c(C)n(C)n(-c5ccccc5)c4=O)c3nc12	2	10	49	14	/
COC(=O)c1ccccc1N/C=C1\CCc2c(c(C)nn2-c2ccccn2)C1=O	36*	20	63*	54*	51*
CCN1CCc2nc(NC(=O)C(c3ccccc3)c3ccccc3)sc2C1	?	-3	106*	51*	-8
Cn1c(CNC(=O)c2ccc(Cl)cc2)nnc1SCC(=O)N1CCOCC1	-1	/	/	/	/
O=C(N/N=C/c1coc2ccccc2c1=O)c1ccc(Cl)cc1	2	/	/	/	/
CC(=O)N(c1ccc2oc(=O)sc2c1)S(=O)(=O)c1cccs1	7	-1	63*	72*	22
Cc1cc2cc3c(C)cc(=O)oc3c(C)c2o1	0	/	/	/	/
COc1cc(/C=C2\CCCc3c2nc2ccccc2c3C(=O)O)cc(OC)c1O	-5	-48	23	43	/
Cc1cc(C)c(S(=O)(=O)N2CCN(C(=O)N(C)C)CC2)c(C)c1	-1	20	/	/	/
CCOc1ccc(NC(=O)CN(C)C(=O)CCCn2c(=O)oc3ccccc32)cc1OCC	-1	/	/	/	/
CCNC(=S)N(Cc1cc2cc(C)ccc2[nH]c1=O)C1CCCC1	-5	9	43	58*	13
COc1cccc(CC2(CO)CCN(S(=O)(=O)N(C)C)CC2)c1	18*	7	-5	0	/
CCN1C(=O)CC(NC2CCN(C(=O)c3ccc(F)cc3)CC2)C1=O (stereo unspecified)	6	/	/	/	/
S=c1[nH]c(-c2ccc(Cl)cc2)cs1	3	13	35	50*	9
COC(=O)c1cc(NC(=O)c2ccc([N+](=O)[O-])cc2)c(=O)oc1C	18*	-13	2	10	/	YIC FRET counter=>50
SMILES	RanGTP-Imp inh	Hck Nef HTS	Runt-SMMHC FRET	Runt-CBFb FRET	Runt-CBFb TRFRET	others
CC(C)NC(=O)c1cccc(Cn2cc(Cl)cn2)c1	4	1	2	54*	-8
C=CCOc1ccccc1C1C2=C(CC(C)(C)CC2=O)Nc2c1c(=O)n(C)c(=O)n2C (stereo unspecified)	2	8	46	24	/
Cc1ccc(S(=O)(=O)N2CCOCC2)cc1C(=O)N1C(=O)c2cccc(N)c2C1=O	1	2	-77	-34	/
CC(C)C(NC(=O)c1c(F)cccc1F)C(=O)N1CCN(c2ccccc2F)CC1 (stereo unspecified)	2	/	/	/	/
Nc1c(C(=O)NC2CCCC2)c2nc3ccccc3nc2n1/N=C/c1ccco1	26*	12	25	21	/	YIC FRET counter=9.5*
CCCCn1c(N)c(N(CCOC)C(=O)COC(=O)/C=C/c2ccc(Br)cc2)c(=O)[nH]c1=O	0	/	/	/	/
O=C(O)/C=C/c1ccc(O)c(O)c1	2	-6	58	45	/
COc1cc(OC)c(C2CC(=O)N3CN(c4ccccc4)CSC3=C2C#N)cc1OC (stereo unspecified)	-149	-1	111*	80*	25
O=C(/C=N/O)Nc1ccc2sc3ccccc3c2c1	0	5	-6	4	/
COC(=O)C1=C(C)NC2=C(C(=O)CCC2)C1c1cccc(C)n1 (stereo unspecified)	19*	22	132*	60*	4	YIC FRET counter=31*
CCc1ccc(S(=O)(=O)Nc2ccc(-c3nc4cccnc4s3)cc2)s1	40*	8	148*	80*	17	YIC FRET counter=9.7*
O=C(Cn1c2ccc(F)cc2c2nc3n(c(=O)c21)CCS3)Nc1ccccc1F	-3	29	2	-2	/
S=c1nccc(-c2ccc(Cl)cc2)[nH]1	-2	-49	12	56*	41*
Cc1ccc(C(=O)NCC(=O)NNC(=O)CN(C)S(=O)(=O)c2ccc(Cl)cc2)s1	-1	/	/	/	/
Cc1ccc(Cn2c(SCCN3CCCCC3)nc3c2c(=O)[nH]c(=O)n3C)cc1	0	-3	38	50*	25
COC(=O)c1cc(-c2ccccc2)n[nH]1	-3	7	2	2	/
CN1CCN(C(=S)c2ccc(Br)cc2)CC1	?	2	44	50*	6
CCN1CCN(C(=S)c2ccc(O)cc2)CC1	4	27	27	54*	-5
COc1cc(CCC(=O)Nc2nccs2)cc(OC)c1OC	2	/	/	/	/
COc1ccccc1NC(=O)OC(C)c1ccc(Cl)cc1 (stereo unspecified)	1	/	/	/	/
O=C(Nc1ccc(Cl)c(Cl)c1)Nc1ccccn1	-4	/	/	/	/
O=c1cc(O)c2sc(Nc3cccc(C(F)(F)F)c3)nc2[nH]1	-2	4	45	60*	29
